Results gathered from unrelated publications.
Lines come from different studies, so protocols differ.
Target: Mitogen-activated protein kinase 8 (MAPK8, Homo sapiens, UniProt P45983)

SMILES	read-out	mode	technique	tested at	measurement	value
C[C@H]1CC[C@H](n2c3cnccc3c3cnc(Nc4ccc5c(n4)CCN(C(=O)CO)C5)nc32)CC1	binding			1 µM	remaining binding	7%
N#Cc1ccc(NC(=O)Nc2ccccc2)cc1	cell-free assay		competition with immobilised ligand	25 µM	remaining binding	78%
Cc1ccc(NC(=O)c2ccnc(C(F)(F)F)c2)cc1-c1cc(OCCO)nc(N2CCOCC2)c1	binding			1 µM	remaining binding	80%
C#Cc1cc(-c2cc(Nc3nc(N[C@@H](C)c4ccc(F)cn4)ncc3Cl)n[nH]2)ccc1C=O	enzyme activity	inhibitor		0.2 µM	inhibition	9.62%
CO[C@@H]1[C@H](N(C)C(=O)c2ccccc2)C[C@H]2O[C@]1(C)n1c3ccccc3c3c4c(c5c6ccccc6n2c5c31)C(=O)NC4	enzyme activity	inhibitor		1 µM	inhibition	22%
CCCCC(=O)Nc1ccc(-c2ccc3ncn(CCC)c(=O)c3c2)cn1	binding		competition with immobilised ligand	0.5 µM	remaining binding	52%
C#Cc1cnc(Nc2ccnc(CO)c2)nc1Nc1ccccc1S(C)(=O)=NC#N (stereo not drawn)	cell-free assay			1 µM	remaining signal	54%
C=CC(=O)N1CCC([C@@H]2CCNc3c(C(N)=O)c(-c4ccc(Oc5ccccc5)cc4)nn32)CC1	enzyme activity	inhibitor		1 µM	inhibition	21%
C1=C/COCc2cc(ccc2OCCN2CCCC2)Nc2nccc(n2)-c2cccc(c2)COC/1	cell-free assay			0.1 µM	remaining signal	12%
